# Data from ChEMBL document CHEMBL4346672, “Antimicrobial and KPC/AmpC inhibitory activity of functionalized benzosiloxaboroles” (Eur J Med Chem, 2019).
# Calls of active or inactive are those of the source. The calls are words filed in the database; no cut-off is given here.
# Test system: Staphylococcus aureus
# Experiment: Antibacterial activity against Staphylococcus aureus ATCC 6538P assessed as diameter of zone inhibition measured after 18 hrs by CLSI disc diffusion method
# Format: functional
# Conditions: not given
# Outline: (§1)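 Disc diffusion on Mueller-Hinton II agar. Compounds dissolved in DMSO. Strains stored at -80 °C and subcultured twice on tryptic soy agar before testing. Inhibition zones read after 35 °C, 18 h.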
row,SMILES,diameter of the inhibition zone (DIZ)
1,C[Si]1(C)OB(O)c2c(C=O)cc(F)c(F)c21,21 mm

# Test system: Pseudomonas aeruginosa
# Experiment: Antibacterial activity against Pseudomonas aeruginosa ATCC 27853 measured after 18 hrs by CLSI broth dilution method
# Format: functional
# Conditions: ATCC 27853, 18 h
# Outline: (§2)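 Broth MIC in Mueller-Hinton II broth following CLSI, compounds dissolved in DMSO. Strains subcultured twice on tryptic soy agar before testing. Growth read after 35 °C, 18 h.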
row,MIC,SMILES
1,> 400 µg/mL,C[Si]1(C)OB(O)c2c(C=O)cc(F)c(F)c21

# Test system: Serratia marcescens
# Experiment: Antibacterial activity against Serratia marcescens ATCC 13880 measured after 18 hrs by CLSI broth dilution method
# Format: functional
# Conditions: ATCC 13880, 18 h
# Outline: as §2
row,MIC,SMILES
1,> 400 µg/mL,C[Si]1(C)OB(O)c2c(C=O)cc(F)c(F)c21

# Test system: not listed separately
# Experiment: Dissociation constant, pKa1 of compound in 0.1 M NaOH by potentiometric analysis
# Format: physicochemical
# Conditions: not given
row,pKa,SMILES
1,5.2,C[Si]1(C)OB(O)c2c(C=O)cc(F)c(F)c21

# Test system: Candida parapsilosis
# Experiment: Antifungal activity against Candida parapsilosis ATCC 22019 assessed as decrease in fungal cell growth at 0.78 to 12.5 mg/L incubated for 24 hrs by CLSI broth dilution method
# Format: functional
# Conditions: Lodderomyces parapsilosis, ATCC 22019, 24 h
# Outline: (§3)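 Yeast broth dilution in RPMI 1640 with 2% glucose, compounds in DMSO. Yeasts pre-grown on Sabouraud dextrose agar. Growth read after 35 °C, 24 h.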
row,MIC,SMILES
1,100 µg/mL,C[Si]1(C)OB(O)c2c(C=O)cc(F)c(F)c21

# Test system: Meyerozyma guilliermondii
# Experiment: Antifungal activity against Candida guilliermondii IBA 155 assessed as decrease in fungal cell growth at 0.78 to 12.5 mg/L incubated for 24 hrs by CLSI broth dilution method
# Format: functional
# Conditions: IBA 155, 24 h
# Outline: as §3
row,MIC,SMILES
1,400 µg/mL,C[Si]1(C)OB(O)c2c(C=O)cc(F)c(F)c21

# Test system: Candida albicans
# Experiment: Antifungal activity against Candida albicans ATCC 90028 assessed as diameter of zone inhibition incubated for 24 hrs by CLSI disc diffusion method
# Format: functional
# Conditions: not given
# Outline: (§4)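 Yeast disc diffusion on Mueller-Hinton agar supplemented with 2% glucose and 0.5 mg/L methylene blue. Compounds in DMSO. Yeasts subcultured on Sabouraud dextrose agar before testing. Zones read after 35 °C, 24 h.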
row,SMILES,diameter of the inhibition zone (DIZ)
1,C[Si]1(C)OB(O)c2c(C=O)cc(F)c(F)c21,11 mm

# Test system: Candida parapsilosis
# Experiment: Antifungal activity against Candida parapsilosis ATCC 22019 assessed as diameter of zone inhibition incubated for 24 hrs by CLSI disc diffusion method
# Format: functional
# Conditions: not given
# Outline: as §4
row,SMILES,diameter of the inhibition zone (DIZ)
1,C[Si]1(C)OB(O)c2c(C=O)cc(F)c(F)c21,inactive

# Test system: Candida tropicalis
# Experiment: Antifungal activity against Candida tropicalis IBA 171 assessed as diameter of zone inhibition incubated for 24 hrs by CLSI disc diffusion method
# Format: functional
# Conditions: not given
# Outline: as §4
row,SMILES,diameter of the inhibition zone (DIZ)
1,C[Si]1(C)OB(O)c2c(C=O)cc(F)c(F)c21,11 mm

# Test system: Meyerozyma guilliermondii
# Experiment: Antifungal activity against Candida guilliermondii IBA 155 assessed as diameter of zone inhibition incubated for 24 hrs by CLSI disc diffusion method
# Format: functional
# Conditions: not given
# Outline: as §4
row,SMILES,diameter of the inhibition zone (DIZ)
1,C[Si]1(C)OB(O)c2c(C=O)cc(F)c(F)c21,12 mm

# Test system: Pichia kudriavzevii
# Experiment: Antifungal activity against Candida krusei ATCC 6258 assessed as diameter of zone inhibition incubated for 24 hrs by CLSI disc diffusion method
# Format: functional
# Conditions: not given
# Outline: as §4
row,SMILES,diameter of the inhibition zone (DIZ)
1,C[Si]1(C)OB(O)c2c(C=O)cc(F)c(F)c21,inactive

# Test system: Staphylococcus aureus
# Experiment: Antibacterial activity against Staphylococcus aureus ATCC 6538P measured after 18 hrs by CLSI broth dilution method
# Format: functional
# Conditions: not given
# Outline: as §2
row,MIC,SMILES
1,50 µg/mL,C[Si]1(C)OB(O)c2c(C=O)cc(F)c(F)c21

# Test system: Enterococcus faecalis
# Experiment: Antibacterial activity against Enterococcus faecalis ATCC 29212 measured after 18 hrs by CLSI broth dilution method
# Format: functional
# Conditions: ATCC 29212, 18 h
# Outline: as §2
row,MIC,SMILES
1,400 µg/mL,C[Si]1(C)OB(O)c2c(C=O)cc(F)c(F)c21

# Test system: Enterococcus faecium
# Experiment: Antibacterial activity against Enterococcus faecium ATCC 6057 measured after 18 hrs by CLSI broth dilution method
# Format: functional
# Conditions: ATCC 6057, 18 h
# Outline: as §2
row,MIC,SMILES
1,400 µg/mL,C[Si]1(C)OB(O)c2c(C=O)cc(F)c(F)c21

# Test system: Staphylococcus epidermidis
# Experiment: Antibacterial activity against Staphylococcus epidermidis ATCC 12228 assessed as diameter of zone inhibition measured after 18 hrs by CLSI disc diffusion method
# Format: functional
# Conditions: not given
# Outline: as §1
row,SMILES,diameter of the inhibition zone (DIZ)
1,C[Si]1(C)OB(O)c2c(C=O)cc(F)c(F)c21,28 mm

# Test system: Enterococcus faecalis
# Experiment: Antibacterial activity against Enterococcus faecalis ATCC 29212 assessed as diameter of zone inhibition measured after 18 hrs by CLSI disc diffusion method
# Format: functional
# Conditions: not given
# Outline: as §1
row,SMILES,diameter of the inhibition zone (DIZ)
1,C[Si]1(C)OB(O)c2c(C=O)cc(F)c(F)c21,inactive

# Test system: Enterococcus faecium
# Experiment: Antibacterial activity against Enterococcus faecium ATCC 6057 assessed as diameter of zone inhibition measured after 18 hrs by CLSI disc diffusion method
# Format: functional
# Conditions: not given
# Outline: as §1
row,SMILES,diameter of the inhibition zone (DIZ)
1,C[Si]1(C)OB(O)c2c(C=O)cc(F)c(F)c21,inactive

# Test system: Bacillus subtilis
# Experiment: Antibacterial activity against Bacillus subtilis ATCC 6633 assessed as diameter of zone inhibition measured after 18 hrs by CLSI disc diffusion method
# Format: functional
# Conditions: not given
# Outline: as §1
row,SMILES,diameter of the inhibition zone (DIZ)
1,C[Si]1(C)OB(O)c2c(C=O)cc(F)c(F)c21,18 mm

# Test system: Klebsiella pneumoniae
# Experiment: Antibacterial activity against Klebsiella pneumoniae ATCC 13883 measured after 18 hrs by CLSI broth dilution method
# Format: functional
# Conditions: ATCC 13883, 18 h
# Outline: as §2
row,MIC,SMILES
1,> 400 µg/mL,C[Si]1(C)OB(O)c2c(C=O)cc(F)c(F)c21

# Test system: Proteus mirabilis
# Experiment: Antibacterial activity against Proteus mirabilis ATCC 12453 measured after 18 hrs by CLSI broth dilution method
# Format: functional
# Conditions: ATCC 12453, 18 h
# Outline: as §2
row,MIC,SMILES
1,> 400 µg/mL,C[Si]1(C)OB(O)c2c(C=O)cc(F)c(F)c21

# Test system: Enterobacter cloacae
# Experiment: Antibacterial activity against Enterobacter cloacae DSM 6234 measured after 18 hrs by CLSI broth dilution method
# Format: functional
# Conditions: DSM 6234, 18 h
# Outline: as §2
row,MIC,SMILES
1,> 400 µg/mL,C[Si]1(C)OB(O)c2c(C=O)cc(F)c(F)c21

# Test system: Bordetella bronchiseptica
# Experiment: Antibacterial activity against Bordetella bronchiseptica ATCC 4617 measured after 18 hrs by CLSI broth dilution method
# Format: functional
# Conditions: ATCC 4617, 18 h
# Outline: as §2
row,MIC,SMILES
1,400 µg/mL,C[Si]1(C)OB(O)c2c(C=O)cc(F)c(F)c21

# Test system: Acinetobacter baumannii
# Experiment: Antibacterial activity against Acinetobacter baumannii ATCC 19606 measured after 18 hrs by CLSI broth dilution method
# Format: functional
# Conditions: ATCC 19606, 18 h
# Outline: as §2
row,MIC,SMILES
1,400 µg/mL,C[Si]1(C)OB(O)c2c(C=O)cc(F)c(F)c21

# Test system: Stenotrophomonas maltophilia
# Experiment: Antibacterial activity against Stenotrophomonas maltophilia ATCC 13637 measured after 18 hrs by CLSI broth dilution method
# Format: functional
# Conditions: ATCC 13637, 18 h
# Outline: as §2
row,MIC,SMILES
1,400 µg/mL,C[Si]1(C)OB(O)c2c(C=O)cc(F)c(F)c21

# Test system: Burkholderia cepacia
# Experiment: Antibacterial activity against Burkholderia cepacia ATCC 25416 measured after 18 hrs by CLSI broth dilution method
# Format: functional
# Conditions: ATCC 25416, 18 h
# Outline: as §2
row,MIC,SMILES
1,> 400 µg/mL,C[Si]1(C)OB(O)c2c(C=O)cc(F)c(F)c21

# Test system: Escherichia coli
# Experiment: Antibacterial activity against Escherichia coli ATCC 25922 assessed as diameter of zone inhibition measured after 18 hrs by CLSI disc diffusion method
# Format: functional
# Conditions: not given
# Outline: as §1
row,SMILES,diameter of the inhibition zone (DIZ)
1,C[Si]1(C)OB(O)c2c(C=O)cc(F)c(F)c21,inactive

# Test system: Proteus mirabilis
# Experiment: Antibacterial activity against Proteus mirabilis ATCC 12453 assessed as diameter of zone inhibition measured after 18 hrs by CLSI disc diffusion method
# Format: functional
# Conditions: not given
# Outline: as §1
row,SMILES,diameter of the inhibition zone (DIZ)
1,C[Si]1(C)OB(O)c2c(C=O)cc(F)c(F)c21,inactive

# Test system: Acinetobacter baumannii
# Experiment: Antibacterial activity against Acinetobacter baumannii ATCC 19606 assessed as diameter of zone inhibition measured after 18 hrs by CLSI disc diffusion method
# Format: functional
# Conditions: not given
# Outline: as §1
row,SMILES,diameter of the inhibition zone (DIZ)
1,C[Si]1(C)OB(O)c2c(C=O)cc(F)c(F)c21,inactive

# Test system: Burkholderia cepacia
# Experiment: Antibacterial activity against Burkholderia cepacia ATCC 25416 assessed as diameter of zone inhibition measured after 18 hrs by CLSI disc diffusion method
# Format: functional
# Conditions: not given
# Outline: as §1
row,SMILES,diameter of the inhibition zone (DIZ)
1,C[Si]1(C)OB(O)c2c(C=O)cc(F)c(F)c21,inactive

# Test system: Bordetella bronchiseptica
# Experiment: Antibacterial activity against Bordetella bronchiseptica ATCC 4617 assessed as diameter of zone inhibition measured after 18 hrs by CLSI disc diffusion method
# Format: functional
# Conditions: not given
# Outline: as §1
row,SMILES,diameter of the inhibition zone (DIZ)
1,C[Si]1(C)OB(O)c2c(C=O)cc(F)c(F)c21,inactive

# Test system: Escherichia coli
# Experiment: Antibacterial activity against Escherichia coli ATCC 25922 assessed as fold reduction of MIC in presence of efflux pump inhibitor PAbetaN incubated for 18 hrs by CLSI broth microdilution method
# Format: functional
# Conditions: not given
# Outline: (§5)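 MICs determined with and without PAβN at 50 mg/L in Mueller-Hinton broth containing 1 mM MgSO₄. 2-fold serial dilutions per CLSI. Fold change taken from the paired MICs after 35 °C, 18 h.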
row,SMILES,fold change (FC)
1,C[Si]1(C)OB(O)c2c(C=O)cc(F)c(F)c21,64

# Test system: Klebsiella pneumoniae
# Experiment: Antibacterial activity against Klebsiella pneumoniae ATCC 13883 assessed as fold reduction of MIC in presence of efflux pump inhibitor PAbetaN incubated for 18 hrs by broth microdilution method
# Format: functional
# Conditions: not given
# Outline: as §5
row,SMILES,fold change (FC)
1,C[Si]1(C)OB(O)c2c(C=O)cc(F)c(F)c21,32

# Test system: Proteus mirabilis
# Experiment: Antibacterial activity against Proteus mirabilis ATCC 12453 assessed as fold reduction of MIC in presence of efflux pump inhibitor PAbetaN incubated for 18 hrs by broth microdilution method
# Format: functional
# Conditions: not given
# Outline: as §5
row,SMILES,fold change (FC)
1,C[Si]1(C)OB(O)c2c(C=O)cc(F)c(F)c21,2

# Test system: Stenotrophomonas maltophilia
# Experiment: Antibacterial activity against Stenotrophomonas maltophilia ATCC 13637 assessed as fold reduction of MIC in presence of efflux pump inhibitor PAbetaN incubated for 18 hrs by broth microdilution method
# Format: functional
# Conditions: not given
# Outline: as §5
row,SMILES,fold change (FC)
1,C[Si]1(C)OB(O)c2c(C=O)cc(F)c(F)c21,4

# Test system: Klebsiella pneumoniae
# Conditions: ATCC 13883
row,SMILES,DIZ
1,C[Si]1(C)OB(O)c2c(C=O)cc(F)c(F)c21,inactive

# Test system: Serratia marcescens
# Conditions: ATCC 13880
row,SMILES,DIZ
1,C[Si]1(C)OB(O)c2c(C=O)cc(F)c(F)c21,inactive
